A short description of the data set: Toxicity liver stage against HepG2, at 10uM. Further details: test concentration 10 uM, cell line HepG2-A16-CD81EGFP. It counts as cell-based. The following applies: human, HepG2-A16-CD81EGFP cells; read-out: INHIBITION
The essentials:
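Uninfected HepG2-A16-CD81EGFP cells, 3 × 10^3 per well, 1536-well, plated on prespotted compound at 10 μM final, parasite-free screening media added to match infected plates; puromycin 10 μM positive, DMSO 0.5% negative; run in parallel with 48 h PbLuc assay at 37 °C, 5% CO2; viability by CellTiter-Glo luminescence, normalized to controls.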
For the molecule `CC(C)(C)CC(=O)Nc1ccc(S(C)(=O)=O)nc1`, the cytotoxicity at 10 µM is -3.05%.

As to `CC(C)N1CCC(CC(=O)N2CCN(Cc3nccn3C)CC2)CC1`, the cytotoxicity at 10 µM is -3.91%. Under `COc1cc(NC(=O)c2ccc(Cl)cc2F)c(C(=O)N(C)C)cc1OC` stands -18.9%. With `COc1ccccc1-n1cc(CN2CCN(C)[C@@H]3CS(=O)(=O)C[C@@H]32)cn1` the figure was 14.5%. With `CCCN1CCCC2(CCN(Cc3cncn3C3CCCC3)C2)C1=O` (stereo unspecified) the figure was -13%; with `Cc1cncc(NC(=O)c2ccc(CN3CCC(CO)CC3)cc2)c1`, 19%; with `COCCN1C(=O)CO[C@@H]2CN(S(=O)(=O)c3ccccc3)C[C@H]21`, 0.975%. Turning to `COc1ccc(-c2noc(CCC(=O)N3CCOCC3(C)C)n2)cc1`, the cytotoxicity at 10 µM turned out to be 6.99%. For the molecule `Cc1cc(=O)c2ccccc2n1CC1CCNC1` (stereo unspecified), the cytotoxicity at 10 µM turned out to be 5.98%. Consider `CC[C@H]1COCCN1C(=O)c1cnc(C(C)C)nc1C`, for which the cytotoxicity at 10 µM came to 8.51%.

With `CCc1cnc(CN(C)C2CCN(CCCNS(C)(=O)=O)C2)o1` (stereo unspecified), the cytotoxicity at 10 µM was -3.4%. Under `CNC(=O)C1CC(=O)N(c2cccc(F)c2)C1` (stereo unspecified) stands 4.61%; under `Cc1cc(C(=O)N2CCCN(c3nccs3)CC2)c(C)n1C(C)C`, 9.48%; under `CC(C)(C)OC(=O)N1CCC(NC2CCS(=O)(=O)C2)CC1` (stereo unspecified), -6.72%. With `CCc1nc2c(c(N3CCOCC3)n1)CCN(C(=O)N1CCCC1)CC2` the figure was 7.6%; with `Fc1cccc(CN2CCC3(CCN3c3ncccn3)C2)c1` (stereo unspecified), 15.3%; with `CNC(=O)[C@H]1C[C@@H]2CN(C(=O)c3ccco3)C[C@@H]2N1S(C)(=O)=O`, -10.2%. Take `Cc1cc(CN(C)C(=O)NC2CCC(O)CC2)no1` (stereo unspecified): the cytotoxicity at 10 µM is -0.252%. For `Cc1nc(C(C)(C)NC(=O)Nc2ccncc2)no1`, the cytotoxicity at 10 µM was found to be 9.32%.

On to `CCC(C)(C)NC(=O)CN1C=Nc2ccccc2S1(=O)=O`, for which the cytotoxicity at 10 µM is -4.47%. With `Cn1cc(N2CC3(COCCN(Cc4ccsc4)C3)OCC2=O)cn1` (stereo unspecified) the figure was 3.55%; with `CCc1noc(CN2CCN(C(=O)OC(C)(C)C)C(C)C2)n1` (stereo unspecified), 2.53%; with `Cc1ncc(C(=O)N2CC(C(=O)N3CCOCC3)C2)c(C)n1`, 3.54%. As for `Cc1nnc(C(C)N(C)Cc2c(C)nn(-c3ccccc3C)c2C)o1` (stereo unspecified), the cytotoxicity at 10 µM is -1.07%. As for `COc1ccc(Oc2ncccc2F)cc1CN1CCCC1`, the cytotoxicity at 10 µM was 2.09%. With `O=C(CC1CC1)N1CCC2(CC1)C(=O)NCCN2Cc1ccccc1` the figure was -3.33%; with `CCc1cnc(N2CCN(Cc3ccno3)CC2)s1`, -2.54%; with `CCSCCC(C)N(C)C(=O)c1ccc(C)o1` (stereo unspecified), -3.75%. As for `O=C(NCCOc1ccccc1)Nc1cc(C(F)(F)F)c[nH]c1=O`, the cytotoxicity at 10 µM was -11.9%. For the molecule `CNC(=O)C1(CCCc2ccncc2)CCCCN1` (stereo unspecified), the cytotoxicity at 10 µM is -37.5%. Under `Cc1nc(C2CN(Cc3scnc3C)CCO2)cc(N(C)C)n1` (stereo unspecified) stands -12.3%; under `CN(c1nccc(-c2cnc3sccn3c2=O)n1)C1CCCCC1`, -8.44%. With `Cc1cc(=O)n2ncnc2n1CC(O)c1ccccc1F` (stereo unspecified) the figure was -13.7%.

With `CC(C)c1nc(CN(C)Cc2ncccc2C(=O)O)cs1`, the cytotoxicity at 10 µM is -15.3%. With `COCc1ccccc1C(=O)N(C)Cc1ncc(C)c(OC)c1C` the figure was -7.55%; with `COc1cccc2sc(N(C)CC(=O)NCc3nc(C)no3)nc12`, -1.53%; with `Cc1cc(S(=O)(=O)N2CCCc3ccc(F)cc32)sc1C(=O)O`, 18.1%.

With `CCNC(=O)C1(Cc2ccc(-c3ccccc3)cc2)CCCNC1` (stereo unspecified), the cytotoxicity at 10 µM was -3.73%. On to `Cc1cc(NC(=O)CNc2cccc(C(=O)N3CCCC(O)C3)c2)no1` (stereo unspecified), for which the cytotoxicity at 10 µM was -2.21%.

On to `CNC(=O)[C@@H]1C[C@H](N)CN1Cc1cc2cc(C)cc(C)c2[nH]c1=O`, for which the cytotoxicity at 10 µM is -1.72%. With `CSCC[C@@H](CO)Nc1ccc(-c2nc(-c3ccccc3C)no2)cn1`, the cytotoxicity at 10 µM stood at 3.77%. As to `Cc1ccc(CN2C[C@@H](OCc3csc(C)n3)[C@H]3COC[C@H]32)s1`, the cytotoxicity at 10 µM was -5.21%. With `Cc1occc1C(=O)NCC(=O)N1CCC(COc2ccccc2)CC1` the figure was 12.2%.

Consider `CS(=O)(=O)NCC(=O)NCc1cccnc1-n1cnc2ccccc21`, for which the cytotoxicity at 10 µM was determined as 0.324%. With `O=C(c1ccon1)N1CCN(c2ccncc2Cl)CC1` the figure was 2.22%. With `CN1CCN(C2CCN(c3cnc4ccccc4n3)CC2)C1=O` the figure was 27.4%. With `COc1cc(C)nc(N2CCN(C(=O)c3ccoc3C)CC2)n1` the figure was -21.8%; with `COCCN1CC2(CCCN(c3ncc(Cl)cc3F)C2)CCC1=O` (stereo unspecified), 21.8%. With `CCc1nnc2n1CCN(C(=O)CCOc1ccc(C)cc1C)C2`, the cytotoxicity at 10 µM was determined as 2.93%. As to `CC(=O)NCCC1CCCCN1S(=O)(=O)c1cccc(Cl)c1` (stereo unspecified), the cytotoxicity at 10 µM is -125%. For `c1cc(CN2CCCn3cnc(COCC4CC4)c3C2)ccn1`, the cytotoxicity at 10 µM amounted to 7.31%.

As to `Cc1nc(NCC(O)CN2CCCCCC2)c2c(C)noc2n1` (stereo unspecified), the cytotoxicity at 10 µM was -5.78%. Under `NC(=O)N1CCCN(C2CCCCc3ccccc32)CC1` (stereo unspecified) stands -43.9%; under `Cc1ccc(C(=O)N2CCC(=O)N(CC3CC3)C(C(C)C)C2)c(=O)[nH]1` (stereo unspecified), -15%; under `CN1C[C@@H](C(=O)N2CCOCC2)[C@@]2(CCc3ccccc3C(=O)N2)C1`, 9.87%. Under `O=C(c1sccc1C1CC1)N1CCN(c2cnccn2)CC1` stands -2.92%. With `CC(C)NC(=O)N1CC(=O)c2sc(Nc3ccc(C#N)cc3)nc2C1` the figure was -7.77%; with `CC(NCc1c(C(C)C)nn(C)c1N1CCOCC1)C(N)=O` (stereo unspecified), -5.23%; with `Oc1ccccc1CN1CCCCCC1c1cccs1` (stereo unspecified), -3.2%. `CC(=O)Nn1c(C)cc(CN2CCCN(Cc3ccncc3)CC2)c1C`: the cytotoxicity at 10 µM is 5.63%. Turning to `O=C(Nc1cccnc1)c1nn(C2CCS(=O)(=O)C2)c2c1CCCC2` (stereo unspecified), the cytotoxicity at 10 µM turned out to be 7.41%. With `Cc1cc2ccccc2n1CC(=O)Nc1ccnn1CC1CCOC1` (stereo unspecified) the figure was 7.77%. Under `COC(=O)c1sc2cccc(F)c2c1CNC(=O)C1CCOC1` (stereo unspecified) stands 8.97%; under `CC(C)C(C(=O)N1CCC(N(C)c2cccnn2)CC1)n1cncn1` (stereo unspecified), -7.44%. Take `COCCn1cnnc1Cn1ccnc1-c1ccsc1`: the cytotoxicity at 10 µM worked out at 8.61%. In the case of `COc1cc(CN2CCCCCC2c2cccs2)cc(OC)c1OC` (stereo unspecified), the cytotoxicity at 10 µM was 33.3%. Under `CCN(CC)[C@@H]1CN(S(=O)(=O)c2cn(C)cn2)[C@@H]2CCCO[C@H]12` stands -147%; under `O=C(C1CC=CC1)N1Cc2nccn2CC(CN2CCCC2)C1` (stereo unspecified), -86.5%; under `CCOc1cc(C(=O)N2CCCC2)cc2occc12`, 8.52%.

Regarding `CCN(C(=O)c1ccc2c(c1)OCO2)C1CC(=O)NC1=O` (stereo unspecified), the cytotoxicity at 10 µM is -3.04%. In the case of `O=C(c1cccnc1)N1CCC2(CC1)CC(Oc1ccccc1)CO2` (stereo unspecified), the cytotoxicity at 10 µM came out at 1.65%.
